{
  "source": "ChEMBL document CHEMBL5329160",
  "about": "“Design, synthesis, and mechanistic study of 2-piperazineone-bearing peptidomimetics as novel HIV capsid modulators” (RSC Med Chem, 2023)",
  "key": {"[1]": {"assay": "Metabolic stability in human microsomes assessed as intrinsic clearance at 1 uM preincubated for 60 mins followed by NADPH addition and measured after 60 mins", "format": "ADME, Microsome", "conditions": "time 120 min, read-out: CLH"}, "[2]": {"assay": "Metabolic stability in human liver assessed as intrinsic clearance at 1 uM preincubated for 10 mins followed by NADPH addition and measured after 60 mins", "conditions": "read-out: CLH"}, "[3]": {"assay": "Metabolic stability in human liver microsomes assessed as remaining compound at 1 uM after 60 mins in absence of NADPH", "format": "ADME, Microsome", "conditions": "read-out: Stability", "how_it_was_run": "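No-cofactor control: human liver microsomes at 0.5 mg protein/mL in 100 mM phosphate buffer with compound at 1 µM, buffer added in place of NADPH. Incubated 60 min at 37°C with shaking, then quenched with cold ACN containing tolbutamide and labetalol internal standards. Centrifuged, supernatant diluted in water, analysed by LC-MS/MS.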"}, "[4]": {"system": "Human immunodeficiency virus 1", "assay": "Antiviral activity against HIV-1 IIIB infected in MT4 cells assessed as protection against virus induced cytotoxicity incubated for 5 days by MTT assay", "format": "functional, organism-based", "conditions": "Human immunodeficiency virus 1, IIIB, MT4, 120 h"}, "[5]": {"biological_target": "Structural capsid protein (Human immunodeficiency virus 1) (UniProt Q76129)", "sequence (Q76129 as listed by the source)": "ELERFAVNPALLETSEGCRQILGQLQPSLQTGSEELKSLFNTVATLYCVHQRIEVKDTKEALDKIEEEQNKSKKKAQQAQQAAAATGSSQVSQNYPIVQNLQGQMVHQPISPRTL", "assay": "Ratio of Kd for HIV-1 NL4-3 monomeric capsid protein to Kd for HIV-1 NL4-3 hexameric capsid protein"}, "[6]": {"assay": "Metabolic stability in human liver microsomes assessed as remaining compound at 1 uM after 60 mins in presence of NADPH", "format": "ADME, Microsome", "conditions": "read-out: Stability", "how_it_was_run": "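Human liver microsomes at 0.5 mg protein/mL in 100 mM potassium phosphate, compound at 1 µM final (0.99% ACN, 0.01% DMSO). After 10 min pre-warming of the microsomes at 37°C, NADPH (1 mM final, in 10 mM MgCl2) was added. Incubated at 37°C with shaking, sampled at 0, 5, 15, 30, 45 and 60 min into cold ACN with internal standards. LC-MS/MS analysis; T1/2 and CLint(mic) (µL/min/mg) from first-order kinetics.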"}, "[7]": {"system": "Human immunodeficiency virus 2", "assay": "Antiviral activity against HIV-2 ROD infected in MT4 cells assessed as protection against virus induced cytotoxicity and measured after 5 days by MTT spectrophotometric assay", "format": "functional, organism-based", "conditions": "Human immunodeficiency virus 2, ROD, MT4, 120 h"}, "[8]": {"assay": "Cytotoxicity against human MT4 cells assessed as reduction in cell viability after 5 days by MTT assay", "format": "toxicity, cell-based", "conditions": "time 5 day"}, "[9]": {"biological_target": "T1, Structural capsid protein (Human immunodeficiency virus 1, UniProt Q76129)", "T1 sequence (Q76129 whole entry)": "as the sequence (Q76129 as listed by the source) above", "assay": "Binding affinity to HIV-1 NL4-3 monomeric capsid protein by SPR analysis", "how_it_was_run": "(§1)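 SPR binding isotherms averaged over 3 replicates, with error bars as SD.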"}, "[10]": {"assay": "Selectivity index, ratio of CC50 for human MT4 cells to EC50 for HIV-1 IIIB infected in human MT4 cells", "format": "toxicity, cell-based", "conditions": "read-out: Ratio CC50/EC50"}, "[11]": {"biological_target": "T1, Structural capsid protein", "assay": "Binding affinity to HIV-1 NL4-3 hexameric capsid protein by SPR analysis", "how_it_was_run": "as §1"}, "[12]": {"assay": "Selectivity index, ratio of CC50 for human MT4 cells to EC50 for HIV-2 ROD infected in human MT4 cells", "format": "toxicity, cell-based", "conditions": "read-out: Ratio CC50/EC50"}, "[13]": {"biological_target": "Structural capsid protein (Human immunodeficiency virus 1) (UniProt Q76129)", "assay": "Binding affinity to HIV-1 NL4-3 hexameric capsid protein assessed as Koff by SPR analysis", "conditions": "filed as modulator"}, "[14]": {"system": "Human immunodeficiency virus 1", "assay": "Antiviral activity against late stage HIV-1 infected in U87.CD4.CXCR4 cells assessed as viral infection at 60 uM preincubated with virus for 48 hrs followed by cell addition and measured after 48 hrs by luciferase based luminometer assay (reference value: 100 +/- 11 %)", "format": "functional", "conditions": "time 96 hrs"}, "[15]": {"system": "Human immunodeficiency virus 1", "assay": "Antiviral activity against early stage HIV-1 infected in U87.CD4.CXCR4 cells assessed as viral infection at 60 uM preincubated with virus followed by cell addition and measured after 48 hrs by luciferase based luminometer assay (reference value: 100 +/- 8.4 %)", "format": "functional"}, "[16]": {"system": "Human immunodeficiency virus 1", "assay": "Antiviral activity against late stage HIV-1 infected in U87.CD4.CXCR4 cells assessed as viral infection at 1 uM preincubated with virus for 48 hrs followed by cell addition and measured after 48 hrs by luciferase based luminometer assay (reference value: 100 +/- 11 %)", "format": "functional", "conditions": "time 96 hrs"}, "[17]": {"system": "Human immunodeficiency virus 1", "assay": "Antiviral activity against early stage HIV-1 infected in U87.CD4.CXCR4 cells assessed as viral infection at 1 uM preincubated with virus followed by cell addition and measured after 48 hrs by luciferase based luminometer assay (reference value: 100 +/- 8.4 %)", "format": "functional"}, "[18]": {"system": "Human immunodeficiency virus 1", "assay": "Antiviral activity against HIV-1 infected in MT4 cells", "format": "functional, organism-based", "conditions": "Human immunodeficiency virus 1, MT4"}},
  "data": [
    {"compound": "C[C@]12CC[C@H]3[C@@H](CCC4=CC(=O)CC[C@@]43C)[C@@H]1CC[C@@H]2O", "note": "[TESTOSTERONE]", "values": [
      {"measurement": "microsomal CLint at 1 µM", "setting": "[1]", "result": 83, "unit": "µL/min/mg"},
      {"measurement": "CLint scaled at 1 µM", "setting": "[2]", "result": 74, "unit": "mL/min/kg"}
    ]},
    {"compound": "COc1ccc(N(C)C(=O)[C@H](Cc2cc(F)cc(F)c2)NC(=O)CN2CCN(C(=O)c3ccccc3[N+](=O)[O-])CC2=O)cc1", "values": [
      {"measurement": "remaining at 1 h, 1 µM", "setting": "[3]", "result": 96, "unit": "%"},
      {"measurement": "EC50", "setting": "[4]", "result": 6, "unit": "µM"},
      {"measurement": "Ratio", "setting": "[5]", "result": 2.5},
      {"measurement": "remaining at 1 h, 1 µM", "setting": "[6]", "result": 0.23, "unit": "%"},
      {"measurement": "EC50", "setting": "[7]", "result": 6.3, "unit": "µM"},
      {"measurement": "CC50 at 120 h", "setting": "[8]", "result": 160, "unit": "µM"},
      {"measurement": "Kd", "setting": "[9]", "result": 13, "unit": "µM"},
      {"measurement": "selectivity ratio", "setting": "[10]", "result": 27},
      {"measurement": "Kd", "setting": "[11]", "result": 5.2, "unit": "µM"},
      {"measurement": "CLint scaled at 1 µM", "setting": "[2]", "result": 3.3, "unit": "mL/min/kg"},
      {"measurement": "selectivity ratio", "setting": "[12]", "result": 25},
      {"measurement": "K", "setting": "[13]", "result": 0.25, "unit": "s⁻¹"},
      {"measurement": "Activity", "setting": "[14]", "result": 10, "unit": "%"},
      {"measurement": "Activity", "setting": "[15]", "result": 8.1, "unit": "%"}
    ]},
    {"compound": "Cc1[nH]c2ccccc2c1CC(=O)[C@@H](Cc1ccccc1)C(=O)N(C)c1ccccc1", "values": [
      {"measurement": "EC50", "setting": "[4]", "result": 0.75, "unit": "µM"},
      {"measurement": "Ratio", "setting": "[5]", "result": 21.4},
      {"measurement": "remaining at 1 h, 1 µM", "setting": "[6]", "result": 0, "unit": "%"},
      {"measurement": "EC50", "setting": "[7]", "result": 4.2, "unit": "µM"},
      {"measurement": "CC50 at 120 h", "setting": "[8]", "result": 32, "unit": "µM"},
      {"measurement": "Kd", "setting": "[9]", "result": 3.4, "unit": "µM"},
      {"measurement": "Kd", "setting": "[11]", "result": 0.16, "unit": "µM"},
      {"measurement": "CLint scaled at 1 µM", "setting": "[2]", "result": 2.6, "unit": "mL/min/kg"},
      {"measurement": "Activity", "setting": "[16]", "result": 150, "unit": "%"},
      {"measurement": "K", "setting": "[13]", "result": 0.018, "unit": "s⁻¹"},
      {"measurement": "Activity", "setting": "[17]", "result": -0.12, "unit": "%"}
    ]},
    {"compound": "CC(C)(C#Cc1ccc(-c2ccc(Cl)c3c(NS(C)(=O)=O)nn(CC(F)(F)F)c23)c([C@H](Cc2cc(F)cc(F)c2)NC(=O)Cn2nc(C(F)(F)F)c3c2C(F)(F)[C@@H]2C[C@H]32)n1)S(C)(=O)=O", "values": [
      {"measurement": "EC50", "setting": "[18]", "result": 0.000105, "unit": "µM"}
    ]}
  ]
}
